These results are taken from ChEMBL document CHEMBL1151702, “Using an aryl phenanthroimidazole moiety as a conjugated flexible intercalator to improve the hybridization efficiency of a triplex-forming oligonucleotide” (Bioorg Med Chem, 2008).

What all share (format): nucleic-acid assay
For assay [1], the system named is Nucleic Acid. The experiment in a line: Binding affinity to synthetic double stranded DNA D4 at 1.5 uM at pH 6.0 by thermal denaturation study. The method, boiled down: (§1)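 Parallel triplex melting: target duplex assembled from strands at 1.0 µM each, TFO third strand added at 1.5 µM. Buffer 20 mM sodium cacodylate, 100 mM NaCl, 10 mM MgCl₂, at the pH of the line. Samples heated to 80 °C for 5 min, cooled to 5 °C and held 30 min. Absorbance read at 260 nm while heating at 1.0 °C/min; Tm taken as the first-derivative maximum.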

Assay [2] concerns Nucleic Acid. Nature of the assay: Binding affinity to synthetic double stranded DNA D3 at 1.5 uM at pH 6.0 by thermal denaturation study. The method, boiled down:
as §1

In assay [3] the test system is Nucleic Acid. Nature of the assay: Binding affinity to synthetic double stranded DNA D2 at 1.5 uM at pH 6.0 by thermal denaturation study. The method, boiled down:
as §1

The subject of assay [4] is Nucleic Acid. Nature of the assay: Binding affinity to synthetic oligonucleotide ON18 at 1.0 uM at pH 6.0 by thermal denaturation study. The method, boiled down: (§2)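 Duplex melting: complementary strands at 1.0 µM each in 20 mM sodium cacodylate, 100 mM NaCl, 10 mM MgCl₂, at the pH of the line. Annealed at 80 °C for 5 min, then cooled to 5 °C and held 30 min. UV absorbance read at 260 nm with heating at 1.0 °C/min; Tm is the maximum of the first-derivative curve.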

Assay [5] deals with Nucleic Acid. The experiment in a line: Binding affinity to synthetic double stranded DNA D1 at 1.5 uM at pH 7.2 by thermal denaturation study. The method, boiled down:
as §1

For assay [6], the system named is Nucleic Acid. Nature of the assay: Binding affinity to synthetic double stranded DNA D1 at 1.5 uM at pH 6.0 by thermal denaturation study. The method, boiled down: as §1
Assay [7] deals with Nucleic Acid. The experiment in a line: Binding affinity to synthetic double stranded DNA D1 at 1.5 uM at pH 5.0 by thermal denaturation study. The method, boiled down:
as §1

Assay [8] has as its system Nucleic Acid. Nature of the assay: Binding affinity to synthetic oligonucleotide ON19 at 1.0 uM at pH 6.0 by thermal denaturation study. The method, boiled down:
as §2

The subject of assay [9] is Nucleic Acid. The experiment in a line: Binding affinity to synthetic oligonucleotide ON19 at 1.0 uM at pH 7.2 by thermal denaturation study. The method, boiled down: as §2
For assay [10], the system named is Nucleic Acid. The experiment in a line: Binding affinity to synthetic oligonucleotide ON20 at 1.0 uM at pH 7.0 by thermal denaturation study. The method, boiled down: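 DNA/RNA antiparallel duplex: each strand at 1.0 µM in 10 mM sodium phosphate, 140 mM NaCl, 1 mM EDTA, pH 7.0. Heated to 80 °C for 5 min, cooled to 5 °C and held 30 min. Absorbance followed at 260 nm during a 1.0 °C/min temperature ramp; Tm is the first-derivative maximum.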

By Tm is commonly meant the temperature at the midpoint of the melting transition.

In the case of `Cc1cn([C@H]2C[C@H](OP(=O)(O)OC[C@H]3O[C@@H](n4ccc(N)nc4=O)C[C@@H]3OP(=O)(O)OC[C@H]3O[C@@H](n4cc(C)c(=O)[nH]c4=O)C[C@@H]3OP(=O)(O)OC[C@H]3O[C@@H](n4cc(C)c(=O)[nH]c4=O)C[C@@H]3OP(=O)(O)OC[C@H]3O[C@@H](n4cc(C)c(=O)[nH]c4=O)C[C@@H]3O[PH](O)(O)OC[C@H]3O[C@@H](n4cc(C)c(=O)[nH]c4=O)C[C@@H]3OP(=O)(O)OC[C@H]3O[C@@H](n4cc(C)c(=O)[nH]c4=O)C[C@@H]3OP(=O)(O)OC[C@H]3O[C@@H](n4cc(C)c(=O)[nH]c4=O)C[C@@H]3O)[C@@H](COC[C@H](CCOc3ccc(-c4nc5c6ccccc6c6ccccc6c5[nH]4)cc3)OP(=O)(O)O[C@H]3C[C@H](n4cc(C)c(=O)[nH]c4=O)O[C@@H]3COP(=O)(O)O[C@H]3C[C@H](n4cc(C)c(=O)[nH]c4=O)O[C@@H]3COP(=O)(O)O[C@H]3C[C@H](n4ccc(N)nc4=O)O[C@@H]3COP(=O)(O)O[C@H]3C[C@H](n4ccc(N)nc4=O)O[C@@H]3COP(=O)(O)O[C@H]3C[C@H](n4ccc(N)nc4=O)O[C@@H]3COP(=O)(O)O[C@H]3C[C@H](n4ccc(N)nc4=O)O[C@@H]3CO)O2)c(=O)[nH]c1=O`, the Tm in [1] is 31.5 °C; in [2], 29.5 °C; in assay [3] it was 23 °C; in assay [4] it was 31.5 °C; in assay [5], 26 °C; in assay [6], 46.5 °C. Besides, the Tm in assay [7] was found to be 59.5 °C; in assay [8], 50.5 °C; in assay [9], 50.5 °C; in [10] it was 53 °C.
In the case of `Cc1cn([C@H]2C[C@H](OP(=O)(O)OC[C@H]3O[C@@H](n4ccc(N)nc4=O)C[C@@H]3OP(=O)(O)OC[C@H]3O[C@@H](n4cc(C)c(=O)[nH]c4=O)C[C@@H]3OP(=O)(O)OC[C@H]3O[C@@H](n4cc(C)c(=O)[nH]c4=O)C[C@@H]3OP(=O)(O)OC[C@H]3O[C@@H](n4cc(C)c(=O)[nH]c4=O)C[C@@H]3O[PH](O)(O)OC[C@H]3O[C@@H](n4cc(C)c(=O)[nH]c4=O)C[C@@H]3OP(=O)(O)OC[C@H]3O[C@@H](n4cc(C)c(=O)[nH]c4=O)C[C@@H]3OP(=O)(O)OC[C@H]3O[C@@H](n4cc(C)c(=O)[nH]c4=O)C[C@@H]3O)[C@@H](COC[C@H](CCOc3ccc(-c4nc5c6ccccc6c6ccccc6c5[nH]4)c4ccccc34)OP(=O)(O)O[C@H]3C[C@H](n4cc(C)c(=O)[nH]c4=O)O[C@@H]3COP(=O)(O)O[C@H]3C[C@H](n4cc(C)c(=O)[nH]c4=O)O[C@@H]3COP(=O)(O)O[C@H]3C[C@H](n4ccc(N)nc4=O)O[C@@H]3COP(=O)(O)O[C@H]3C[C@H](n4ccc(N)nc4=O)O[C@@H]3COP(=O)(O)O[C@H]3C[C@H](n4ccc(N)nc4=O)O[C@@H]3COP(=O)(O)O[C@H]3C[C@H](n4ccc(N)nc4=O)O[C@@H]3CO)O2)c(=O)[nH]c1=O`, the Tm in assay [1] was 25.5 °C; in assay [2] it was 21 °C; in assay [3], 16.5 °C; in assay [4], 21.5 °C; in assay [5], 18.5 °C; in assay [6], 40.5 °C. In addition, the Tm in [7] is 55 °C; in assay [8], 46.5 °C; in assay [9] it was 46 °C; in assay [10] it was 49.5 °C.
With `Cc1cn([C@H]2C[C@H](OP(=O)(O)OC[C@H]3O[C@@H](n4ccc(N)nc4=O)C[C@@H]3OP(=O)(O)OC[C@H]3O[C@@H](n4cc(C)c(=O)[nH]c4=O)C[C@@H]3OP(=O)(O)OC[C@H]3O[C@@H](n4cc(C)c(=O)[nH]c4=O)C[C@@H]3OP(=O)(O)OC[C@H]3O[C@@H](n4cc(C)c(=O)[nH]c4=O)C[C@@H]3O[PH](O)(O)OC[C@H]3O[C@@H](n4cc(C)c(=O)[nH]c4=O)C[C@@H]3OP(=O)(O)OC[C@H]3O[C@@H](n4cc(C)c(=O)[nH]c4=O)C[C@@H]3OP(=O)(O)OC[C@H]3O[C@@H](n4cc(C)c(=O)[nH]c4=O)C[C@@H]3O)[C@@H](COC[C@H](CCOc3ccc(-c4ncc[nH]4)c4ccccc34)OP(=O)(O)O[C@H]3C[C@H](n4cc(C)c(=O)[nH]c4=O)O[C@@H]3COP(=O)(O)O[C@H]3C[C@H](n4cc(C)c(=O)[nH]c4=O)O[C@@H]3COP(=O)(O)O[C@H]3C[C@H](n4ccc(N)nc4=O)O[C@@H]3COP(=O)(O)O[C@H]3C[C@H](n4ccc(N)nc4=O)O[C@@H]3COP(=O)(O)O[C@H]3C[C@H](n4ccc(N)nc4=O)O[C@@H]3COP(=O)(O)O[C@H]3C[C@H](n4ccc(N)nc4=O)O[C@@H]3CO)O2)c(=O)[nH]c1=O`, the Tm is 10.5 °C in [6] and 33 °C in assay [7].
On to `Cc1cn([C@H]2C[C@H](OP(=O)(O)OC[C@H]3O[C@@H](n4cc(C)c(=O)[nH]c4=O)C[C@@H]3OP(=O)(O)OC[C@H]3O[C@@H](n4cc(C)c(=O)[nH]c4=O)C[C@@H]3OP(=O)(O)OC[C@H]3O[C@@H](n4ccc(N)nc4=O)C[C@@H]3OP(=O)(O)OC[C@H]3O[C@@H](n4cc(C)c(=O)[nH]c4=O)C[C@@H]3OP(=O)(O)OC[C@H]3O[C@@H](n4cc(C)c(=O)[nH]c4=O)C[C@@H]3OP(=O)(O)OC[C@H]3O[C@@H](n4cc(C)c(=O)[nH]c4=O)C[C@@H]3O[PH](O)(O)OC[C@H]3O[C@@H](n4cc(C)c(=O)[nH]c4=O)C[C@@H]3OP(=O)(O)OC[C@H]3O[C@@H](n4cc(C)c(=O)[nH]c4=O)C[C@@H]3OP(=O)(O)OC[C@H]3O[C@@H](n4cc(C)c(=O)[nH]c4=O)C[C@@H]3O)[C@@H](COP(=O)(O)O[C@H]3C[C@H](n4ccc(N)nc4=O)O[C@@H]3COP(=O)(O)O[C@H]3C[C@H](n4ccc(N)nc4=O)O[C@@H]3COP(=O)(O)O[C@H]3C[C@H](n4ccc(N)nc4=O)O[C@@H]3COP(=O)(O)O[C@H]3C[C@H](n4ccc(N)nc4=O)O[C@@H]3CO)O2)c(=O)[nH]c1=O`, for which the Tm in assay [1] was less than 5 °C; in [2] it was less than 5 °C; in [3], less than 5 °C; in assay [4] it was 19 °C; in [5], less than 5 °C; in assay [6], 28 °C. Moreover, the Tm was 55 °C in [7], 49.5 °C in [8], 49.5 °C in [9] and 52 °C in assay [10].
For `Cc1cn([C@H]2C[C@H](OP(=O)(O)OC[C@H]3O[C@@H](n4ccc(N)nc4=O)C[C@@H]3OP(=O)(O)OC[C@H]3O[C@@H](n4cc(C)c(=O)[nH]c4=O)C[C@@H]3OP(=O)(O)OC[C@H]3O[C@@H](n4cc(C)c(=O)[nH]c4=O)C[C@@H]3OP(=O)(O)OC[C@H]3O[C@@H](n4cc(C)c(=O)[nH]c4=O)C[C@@H]3O[PH](O)(O)OC[C@H]3O[C@@H](n4cc(C)c(=O)[nH]c4=O)C[C@@H]3OP(=O)(O)OC[C@H]3O[C@@H](n4cc(C)c(=O)[nH]c4=O)C[C@@H]3OP(=O)(O)OC[C@H]3O[C@@H](n4cc(C)c(=O)[nH]c4=O)C[C@@H]3O)[C@@H](COC[C@H](COCc3ccc(C#Cc4ccc5ccc6cccc7ccc4c5c67)cc3)OP(=O)(O)O[C@H]3C[C@H](n4cc(C)c(=O)[nH]c4=O)O[C@@H]3COP(=O)(O)O[C@H]3C[C@H](n4cc(C)c(=O)[nH]c4=O)O[C@@H]3COP(=O)(O)O[C@H]3C[C@H](n4ccc(N)nc4=O)O[C@@H]3COP(=O)(O)O[C@H]3C[C@H](n4ccc(N)nc4=O)O[C@@H]3COP(=O)(O)O[C@H]3C[C@H](n4ccc(N)nc4=O)O[C@@H]3COP(=O)(O)O[C@H]3C[C@H](n4ccc(N)nc4=O)O[C@@H]3CO)O2)c(=O)[nH]c1=O`, the Tm in assay [1] came to 28.5 °C; in assay [2] it was 34.5 °C; in [3], 27 °C; in [4] it was 33.5 °C; in assay [5] it was 28 °C; in assay [6], 45.5 °C. Also, the figures for the Tm in assay [7], in assay [8] and in assay [9] were 59 °C, 46.5 °C and 45.5 °C, respectively.
